Measurements published in ChEMBL document CHEMBL6153064, “Structure-based discovery of novel diarylpyrimidines as potent and selective Non-Nucleoside reverse transcriptase inhibitors: From CH(CN)-Biphenyl-Diarylpyrimidines to CNNH2-Biphenyl-Diarylpyrimidines” (Eur J Med Chem, 2025).

Columns and labels:
[1] = Cytotoxicity against human MT4 cells by MTT assay; type: toxicity, cell-based
[2] = Selectivity index, ratio of CC50 for cytotoxicity against human MT4 cells to EC50 for antiviral activity against wild type HIV-1 IIIB infected in human MT4 cells; type: toxicity, cell-based; conditions: read-out: Ratio CC50/EC50
Outline: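 Selectivity index calculated as CC50/EC50 ratio, both values from MTT viability readout in MT-4 cells, antiviral arm using wild-type HIV-1 IIIB.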

[3] = test system: Human immunodeficiency virus 1; assay: Antiviral activity against wild type HIV-1 IIIB infected in human MT4 cells […]; type: functional, organism-based; conditions: Human immunodeficiency virus 1, IIIB
[4] = test system: Human immunodeficiency virus 1; assay: Antiviral activity against HIV-1 harboring E138K mutant infected in human MT4 cells […]; type: functional, organism-based; conditions: Human immunodeficiency virus 1, MT4
[5] = test system: Human immunodeficiency virus 1; assay: Antiviral activity against HIV-1 harboring K103N mutant infected in human MT4 cells […]; type: functional, organism-based; conditions: Human immunodeficiency virus 1, MT4
[6] = test system: Human immunodeficiency virus 1; assay: Antiviral activity against HIV-1 harboring Y181C mutant infected in human MT4 cells […]; type: functional, organism-based; conditions: Human immunodeficiency virus 1, MT4
[7] = molecular target: Human immunodeficiency virus type 1 reverse transcriptase (Human immunodeficiency virus 1, UniProt Q72547); assay: Inhibition of wild type HIV-1 Reverse transcriptase
[8] = test system: Human immunodeficiency virus 1; assay: Antiviral activity against HIV-1 harboring Y188L mutant infected in human MT4 cells assessed as inhibition of virus-induced cytopathic effect by MTT assay; conditions: Human immunodeficiency virus 1, MT4
[9] = test system: Human immunodeficiency virus 1; assay: Antiviral activity against HIV-1 harboring L100I mutant infected in human MT4 cells […]; type: functional, organism-based; conditions: Human immunodeficiency virus 1, MT4
[10] = molecular target: Human immunodeficiency virus type 1 reverse transcriptase (Human immunodeficiency virus 1) (UniProt Q72547); assay: Potency index, ratio of Nevirapine IC50 to test compound IC50 for inhibition of wild type HIV-1 Reverse transcriptase
[11] = Stability in human plasma assessed as parent compound remaining measured at 300 mins; type: ADME, cell-free; conditions: read-out: Stability
[12] = Stability in human plasma assessed as half life; type: ADME, cell-free
[13] = Stability in human plasma assessed as parent compound remaining measured at 30 mins; type: ADME, cell-free; conditions: read-out: Stability
[14] = Stability in human plasma assessed as parent compound remaining measured at 15 mins; type: ADME, cell-free; conditions: read-out: Stability
[15] = Metabolic stability in human liver microsomes assessed as half life; type: ADME, Microsome
Outline: (§1)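 Incubation with human liver microsomes; half-life obtained from depletion fit (R² reported), intrinsic clearance expressed per mg microsomal protein (μL/min/mg) and scaled to liver (mL/min/kg).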

[16] = Stability in human plasma assessed as parent compound remaining measured immediately; type: ADME, cell-free; conditions: read-out: Stability
[17] = Stability in human plasma assessed as parent compound remaining measured at 60 mins; type: ADME, cell-free; conditions: read-out: Stability
[18] = Metabolic stability in human microsomes assessed as intrinsic clearance; type: ADME, Microsome; conditions: read-out: CLH; outline: as §1
[19] = Stability in human plasma assessed as parent compound remaining measured at 120 mins; type: ADME, cell-free; conditions: read-out: Stability

C/N=C(/c1ccnc(Nc2ccc(C#N)cc2)n1)c1ccc(-c2ccc(C#N)cc2)cc1OC
CC50 [1]: 16000 nM | selectivity ratio [2]: 1960 | EC50 [3]: 8 nM | EC50 [4]: 83 nM | EC50 [5]: 169 nM | EC50 [6]: 293 nM | IC50 [7]: 61 nM | EC50 [8]: 4460 nM | EC50 [9]: 293 nM

N#Cc1ccc(Nc2nccc(C(C#N)c3ccc(-c4ccc(C#N)cc4)cc3F)n2)cc1 (centres undefined)
CC50 [1]: 36000 nM | selectivity ratio [2]: 1360 | EC50 [4]: 170 nM | EC50 [5]: 900 nM | EC50 [6]: 870 nM | EC50 [8]: 9810 nM | EC50 [9]: 1210 nM

C/N=C(/c1ccnc(Nc2ccc(C#N)cc2)n1)c1ccc(-c2ccc(C#N)cc2)cc1C
CC50 [1]: > 47000 nM | selectivity ratio [2]: > 3940 | EC50 [3]: 12 nM | EC50 [4]: 82 nM | EC50 [5]: 373 nM | EC50 [6]: 420 nM | IC50 [7]: 58 nM | EC50 [8]: > 46700 nM | EC50 [9]: 1540 nM

N#Cc1ccc(Nc2nccc(/C(=N/N)c3c(F)cc(-c4ccc(C#N)cc4)cc3F)n2)cc1
CC50 [1]: 23000 nM | selectivity ratio [2]: 2480 | EC50 [3]: 9 nM | EC50 [4]: 38 nM | EC50 [5]: 44 nM | EC50 [6]: 64 nM | IC50 [7]: 31 nM | EC50 [8]: > 23100 nM | EC50 [9]: 16 nM

CNC(c1ccnc(Nc2ccc(C#N)cc2)n1)c1ccc(-c2ccc(C#N)cc2)cc1F (centres undefined)
CC50 [1]: 13000 nM | selectivity ratio [2]: 196 | EC50 [3]: 64 nM | EC50 [4]: 368 nM | EC50 [5]: 10500 nM | Ratio IC50 [10]: 0.96 | EC50 [6]: 1910 nM | IC50 [7]: 783 nM | EC50 [8]: > 12700 nM | EC50 [9]: ≥ 11000 nM

CNC(c1ccnc(Nc2ccc(C#N)cc2)n1)c1ccc(-c2ccc(C#N)cc2)cc1C (centres undefined)
CC50 [1]: 12000 nM | selectivity ratio [2]: 367 | EC50 [3]: 33 nM | EC50 [4]: 279 nM | EC50 [5]: 743 nM | EC50 [6]: 1090 nM | IC50 [7]: 153 nM | EC50 [8]: 9200 nM | EC50 [9]: 2440 nM

Cc1ccnc2c1NC(=O)c1cccnc1N2C1CC1 [NEVIRAPINE]
EC50 [8]: > 15000 nM | EC50 [9]: 2060 nM

N#Cc1ccc(Nc2nccc(/C(=N/N)c3ccc(-c4ccc(C#N)cc4)cc3F)n2)cc1
CC50 [1]: > 46000 nM | selectivity ratio [2]: > 6210 | EC50 [3]: 7 nM | EC50 [4]: 194 nM | EC50 [5]: 125 nM | EC50 [6]: 210 nM | IC50 [7]: 20 nM | EC50 [8]: > 46100 nM | EC50 [9]: 69 nM

Cc1cc(C#N)cc(C)c1Oc1nc(Nc2ccc(C#N)cc2)nc(N)c1Br [ETRAVIRINE]
CC50 [1]: > 4600 nM | remaining at 5 h [11]: 78.5% | half-life [12]: > 5 h | remaining at 0.5 h [13]: 95.4% | remaining at 0.25 h [14]: 102% | half-life [15]: 1.09 h | remaining at 0 min [16]: 100% | remaining at 1 h [17]: 97% | microsomal CLint [18]: 21.1 µL/min/mg | remaining at 2 h [19]: 92.1% | EC50 [8]: 20 nM

CNC(c1ccnc(Nc2ccc(C#N)cc2)n1)c1ccc(-c2ccc(C#N)cc2)cc1C(F)(F)F (centres undefined)
CC50 [1]: 15000 nM | selectivity ratio [2]: 363 | EC50 [3]: 39 nM | EC50 [4]: 184 nM | EC50 [5]: 1340 nM | Ratio IC50 [10]: 1.5 | EC50 [6]: 1180 nM | IC50 [7]: 495 nM | EC50 [8]: 7510 nM | EC50 [9]: 2440 nM

CNC(c1ccnc(Nc2ccc(C#N)cc2)n1)c1ccc(-c2ccc(C#N)cc2)cc1OC (centres undefined)
CC50 [1]: 13000 nM | selectivity ratio [2]: 354 | EC50 [3]: 36 nM | EC50 [4]: 224 nM | EC50 [5]: 941 nM | Ratio IC50 [10]: 0.78 | EC50 [6]: 1300 nM | IC50 [7]: 963 nM | EC50 [8]: 7320 nM | EC50 [9]: 2330 nM

Cc1cc(-c2ccc(C#N)cc2)ccc1/C(=N\N)c1ccnc(Nc2ccc(C#N)cc2)n1
CC50 [1]: > 291000 nM | selectivity ratio [2]: > 45000 | EC50 [3]: 7 nM | EC50 [4]: 13 nM | EC50 [5]: 17 nM | EC50 [6]: 47 nM | IC50 [7]: 23 nM | EC50 [8]: 442 nM | EC50 [9]: 16 nM

Cc1cc(/C=C/C#N)cc(C)c1Nc1ccnc(Nc2ccc(C#N)cc2)n1 [RILPIVIRINE]
remaining at 5 h [11]: 97.4% | half-life [12]: > 5 h | remaining at 0.5 h [13]: 99.4% | remaining at 0.25 h [14]: 102% | remaining at 0 min [16]: 100% | remaining at 1 h [17]: 99.3% | microsomal CLint [18]: 108 µL/min/mg | remaining at 2 h [19]: 95.3%

C/N=C(/c1ccnc(Nc2ccc(C#N)cc2)n1)c1ccc(-c2ccc(C#N)cc2)cc1OC(F)(F)F
CC50 [1]: > 251000 nM | selectivity ratio [2]: > 19100 | EC50 [3]: 13 nM | EC50 [4]: 122 nM | EC50 [5]: 281 nM | EC50 [6]: 361 nM | IC50 [7]: 221 nM | EC50 [8]: 20100 nM | EC50 [9]: 301 nM

N#Cc1ccc(Nc2nccc(/C(=N/N)c3ccc(-c4ccc(C#N)cc4)cc3OC(F)(F)F)n2)cc1
CC50 [1]: 171000 nM | selectivity ratio [2]: 4310 | EC50 [3]: 40 nM | EC50 [4]: 340 nM | EC50 [5]: 182 nM | EC50 [6]: 260 nM | IC50 [7]: 72 nM | EC50 [8]: 1480 nM | EC50 [9]: 180 nM

N#Cc1ccc(Nc2nccc(/C(=N/N)c3ccc(-c4ccc(C#N)cc4)cc3C(F)(F)F)n2)cc1
CC50 [1]: 68000 nM | selectivity ratio [2]: 2170 | EC50 [3]: 31 nM | EC50 [4]: 68 nM | EC50 [5]: 106 nM | EC50 [6]: 134 nM | IC50 [7]: 58 nM | EC50 [8]: 1140 nM | EC50 [9]: 58 nM

N#Cc1ccc(Nc2nccc(C(NCCCO)c3ccc(-c4ccc(C#N)cc4)cc3Cl)n2)cc1 (centres undefined)
CC50 [1]: 23000 nM | selectivity ratio [2]: 345 | EC50 [3]: 67 nM

O=C1Nc2ccc(Cl)cc2[C@@](C#CC2CC2)(C(F)(F)F)O1 [EFAVIRENZ]
CC50 [1]: > 6300 nM | EC50 [6]: 8 nM

C/N=C(/c1ccnc(Nc2ccc(C#N)cc2)n1)c1ccc(-c2ccc(C#N)cc2)cc1Cl
CC50 [1]: > 45000 nM | selectivity ratio [2]: > 7140 | EC50 [3]: 6 nM | EC50 [4]: 51 nM | EC50 [5]: 129 nM | EC50 [6]: 192 nM | IC50 [7]: 69 nM | EC50 [8]: 3810 nM | EC50 [9]: 149 nM

CCCNC(c1ccnc(Nc2ccc(C#N)cc2)n1)c1ccc(-c2ccc(C#N)cc2)cc1F (centres undefined)
CC50 [1]: > 270000 nM | selectivity ratio [2]: > 1060 | EC50 [3]: 259 nM

C/N=C(/c1ccnc(Nc2ccc(C#N)cc2)n1)c1ccc(-c2ccc(C#N)cc2)cc1C(F)(F)F
CC50 [1]: 119000 nM | selectivity ratio [2]: 3280 | EC50 [3]: 35 nM | EC50 [4]: 290 nM | EC50 [5]: 415 nM | EC50 [6]: 435 nM | IC50 [7]: 180 nM | EC50 [8]: 3030 nM | EC50 [9]: 352 nM

CNC(c1ccnc(Nc2ccc(C#N)cc2)n1)c1ccc(-c2ccc(C#N)cc2)cc1OC(F)(F)F (centres undefined)
CC50 [1]: 18000 nM | selectivity ratio [2]: 313 | EC50 [3]: 56 nM | EC50 [4]: 320 nM | EC50 [5]: 1460 nM | Ratio IC50 [10]: 0.38 | EC50 [6]: 2220 nM | IC50 [7]: 2000 nM | EC50 [8]: ≥ 7210 nM | EC50 [9]: 1940 nM

N#Cc1ccc(Nc2nccc(/C(=N/N)c3ccc(-c4ccc(C#N)cc4)cc3Cl)n2)cc1
CC50 [1]: 212000 nM | selectivity ratio [2]: 33300 | EC50 [3]: 6 nM | EC50 [4]: 76 nM | EC50 [5]: 49 nM | EC50 [6]: 67 nM | IC50 [7]: 36 nM | EC50 [8]: 778 nM | EC50 [9]: 22 nM

CCNC(c1ccnc(Nc2ccc(C#N)cc2)n1)c1ccc(-c2ccc(C#N)cc2)cc1F (centres undefined)
CC50 [1]: 31000 nM | selectivity ratio [2]: 87 | EC50 [3]: 357 nM

CCNC(c1ccnc(Nc2ccc(C#N)cc2)n1)c1ccc(-c2ccc(C#N)cc2)cc1Cl (centres undefined)
CC50 [1]: 19000 nM | selectivity ratio [2]: 187 | EC50 [3]: 99 nM

CCNC(c1ccnc(Nc2ccc(C#N)cc2)n1)c1ccc(-c2ccc(C#N)cc2)cc1C (centres undefined)
CC50 [1]: 12000 nM | selectivity ratio [2]: 188 | EC50 [3]: 63 nM

CCCNC(c1ccnc(Nc2ccc(C#N)cc2)n1)c1ccc(-c2ccc(C#N)cc2)cc1Cl (centres undefined)
CC50 [1]: > 261000 nM | selectivity ratio [2]: > 1420 | EC50 [3]: 184 nM

CCNC(c1ccnc(Nc2ccc(C#N)cc2)n1)c1ccc(-c2ccc(C#N)cc2)cc1OC(F)(F)F (centres undefined)
CC50 [1]: 21000 nM | selectivity ratio [2]: 43 | EC50 [3]: 505 nM
